Source: ChEMBL document CHEMBL2439996, “Phenyl substituted 3-hydroxypyridin-2(1H)-ones: inhibitors of influenza A endonuclease” (Bioorg Med Chem, 2013)

Tests used:
[1] = test system: MDCK; test: Cytotoxicity against MDCK cells after 4 days by MTT assay; type: cell-based; settings: Canis lupus familiaris, 96 h
Summary of the method: (§1)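 MTT microtiter assay; cells kept at 37 °C, 5% CO2 in DMEM with regular passage. Wells seeded with 3,000 cells each, exposed continuously for four days to varying drug concentrations in triplicate, with a drug-free control. MTT read at end of day 4 to give IC50.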

[2] = test system: HEK293; test: Cytotoxicity against human HEK293 cells after 4 days by MTT assay; type: cell-based; settings: HEK293, 96 h; summary of the method: as §1
[3] = Inhibition of endonuclease activity of Influenza A virus H1N1 RNA-dependent RNA polymerase expressed in Escherichia coli BL21 using 6FAM-TGGCAATATCAGCTCCACA-MGBNFQ as substrate after 5 to 240 mins by fluorescence assay
Summary of the method: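 PA_N (pandemic H1N1 endonuclease, residues 1-204, His-tag removed, SEC-purified). Inhibitor serially diluted, DMSO at most 2.5% (v/v). Ex 488/em 518 read at 5, 120, 240 min at 37 °C. IC50 by nonlinear regression of fluorescence change, mean of triplicates ± SEM.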

Structure (SMILES) | IC50 [1] [µM] | IC50 [2] [µM] | IC50 [3] [µM]
O=c1[nH]ccc(-c2ccc(F)cc2)c1O | > 100 | > 100 | > 200
O=c1[nH]cc(-c2ccccc2)cc1O | 80 | ≥ 28 | 2.1
O=c1[nH]cc(-c2ccc(F)cc2)cc1O | > 100 | > 100 | 0.73
N#Cc1ccc(-c2c[nH]c(=O)c(O)c2)cc1 | > 100 | > 100 | 3.83
O=c1[nH]cc(-c2ccc(-c3nnn[nH]3)cc2)cc1O | > 100 | 80 | 0.368
O=c1[nH]c(-c2ccccc2)ccc1O | 60 | ≥ 28 | 0.87
O=c1[nH]c(-c2ccc(F)cc2)ccc1O | > 100 | > 100 | 0.43
N#Cc1ccc(-c2ccc(O)c(=O)[nH]2)cc1 | > 100 | ≥ 28 | 0.802
O=c1[nH]c(-c2ccc(-c3nnn[nH]3)cc2)ccc1O | > 100 | ≥ 28 | 0.085
O=c1[nH]c(-c2ccccc2)c(-c2ccccc2)cc1O | > 100 | ≥ 28 | 0.047
O=c1[nH]c(-c2ccc(F)cc2)c(-c2ccc(F)cc2)cc1O | > 100 | > 100 | –
N#Cc1ccc(-c2cc(O)c(=O)[nH]c2-c2ccc(C#N)cc2)cc1 | 40 | ≥ 28 | 0.103
O=c1[nH]c(-c2ccc(-c3nnn[nH]3)cc2)c(-c2ccc(-c3nnn[nH]3)cc2)cc1O | > 100 | > 100 | 0.285
O=c1[nH]ccc(-c2ccccc2)c1O | > 100 | > 100 | 35
